Data: ChEMBL document CHEMBL4257556, “Novel 1,3,4-thiadiazole-chalcone hybrids containing catechol moiety: synthesis, antioxidant activity, cytotoxicity and DNA interaction studies” (Medchemcomm, 2018)
Calls of active or inactive are those of the source. The calls are words filed in the database; no cut-off is given here.

How the values were obtained:
HeLa [1] = assay: Cell cycle arrest in human HeLa cells assessed as accumulation at sub-G1 phase at 2 times IC50 after 24 hrs in presence of caspase-3 inhibitor Z-DEVD-FMK by propidium iodide-staining based flow cytometric method; format: functional
How it was run: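 HeLa cells pretreated 2 h with 40 μM peptide caspase inhibitor (Z-DEVD-FMK caspase-3, Z-IETD-FMK caspase-8 or Z-LEHD-FMK caspase-9), then exposed to 2×IC50 compound; subG1 fraction by propidium iodide flow cytometry, compared with samples lacking inhibitor.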

HeLa [2] = assay: Cell cycle arrest in human HeLa cells assessed as decrease in cell levels at G1 phase at IC50 after 24 hrs by propidium iodide staining-based flow cytometric method; format: functional
How it was run: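 HeLa cells treated 24 h at IC50 or 2×IC50 (from 72 h assay), fixed in 70% ethanol, stored at –20 °C ≥1 week, RNase A 30 min 37 °C, propidium iodide stained; flow cytometry, 10 000 gated events. Mean ± SD of three independent experiments; one-way ANOVA with Dunnett's post-test, p < 0.05.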

HeLa [3] = assay: Downregulation of miR-133b expression in human HeLa cells at 10 uM after 24 hrs by RT-qPCR method; format: functional, cell-based
A549 = assay: Cytotoxicity against human A549 cells assessed as decrease in cell survival after 72 hrs by MTT assay; format: functional, cell-based; settings: A549, 72 h
How it was run: (§1)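 HeLa (2000/well), A549 and MRC-5 (5000/well) seeded 20 h before treatment; HL-60 (7000/well) 2 h before. Five concentrations (6.25–100 μM or 3.125–50 μM) from 5 mM DMSO stocks, final DMSO ≤1%, 72 h; survival by MTT. Cisplatin positive control; three independent experiments in triplicate.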

HeLa [4] = assay: Downregulation of TIMP3 gene expression in human HeLa cells at 10 uM after 24 hrs by RT-qPCR method; format: functional, cell-based
HL-60 = assay: Cytotoxicity against human HL60 cells assessed as decrease in cell survival after 72 hrs by MTT assay; format: functional, cell-based; settings: HL-60, 72 h; how it was run: as §1
HeLa [5] = assay: Cytotoxicity against human HeLa cells assessed as decrease in cell survival after 72 hrs by MTT assay; format: functional, cell-based; how it was run: as §1
Calf thymus DNA = assay: Binding affinity to calf thymus DNA assessed as hyperchromism at 40 uM after 90 mins by UV/visible spectrophotometric analysis; format: nucleic-acid assay; settings: Bos taurus
How it was run: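 CT-DNA stock in 10 mM Tris-HCl pH 7.9 (A260/A280 1.89–2.01; concentration from ε260 6600 M–1 cm–1). Compound (10, 20 or 40 μM) plus CT-DNA (95 μM) in 40 mM bicarbonate pH 8.4, 37 °C 90 min; spectra 200–800 nm. Hyper/hypochromism at 259 nm from bound versus summed free compound and DNA extinction; triplicate.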

MRC5 [6] = assay: Induction of DNA damage in human MRC5 cells assessed as formation of DNA breaks at 25 uM after 24 hrs by comet assay relative to control; format: functional
How it was run: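 MRC-5 cells exposed 24 h to 3.125–25 μM compound; DNA damage scored as % tail DNA (tail intensity) by comet assay. PBS negative control; H2O2 50 μM 5 min in-gel positive control. Triplicate, repeated twice; mean ± SD.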

MRC5 [7] = assay: Cytotoxicity against human MRC5 cells assessed as decrease in cell survival after 72 hrs by MTT assay; format: cell-based; settings: MRC5, 72 h; how it was run: as §1
HeLa [8] = assay: Upregulation of miR-206 expression in human HeLa cells at 10 uM after 24 hrs by RT-qPCR method; format: functional, cell-based

Cc1cccc(C(=O)/C=C/c2ccc(C(=O)Nc3nnc(-c4ccc(O)c(O)c4)s3)cc2)c1
Activity (HeLa [1]): inactive
Activity (HeLa [2]): Active
Activity (HeLa [3]): Active
IC50 (A549): 27.9 µM
Activity (HeLa [4]): Active
IC50 (HL-60): 8.39 µM
IC50 (HeLa [5]): 9.63 µM
Activity (Calf thymus DNA): -4.9%
Activity (MRC5 [6]): 38%
IC50 (MRC5 [7]): 34.2 µM
Activity (HeLa [8]): Active
